Calls of active or inactive are those of the source. Where a SMILES comes first, the peptide text is derived from it. [ ]: non-standard residue; d: D form. The star is where a group is joined. X1 = Cc1cc(O)cc(C)c1C[C@H](C)C(=O)*; Orn = NCCC[C@H](N)C(=O)O
Experiments:
[1] = target: Mu-type opioid receptor (Homo sapiens, UniProt P35372); test: Displacement of [3H]diprenorphine from human MOR expressed in mouse NG108-15 cell membranes incubated for 2 hrs by liquid scintillation counting based radioligand competition assay
[2] = target: T1, Kappa-type opioid receptor (Homo sapiens, UniProt P41145); test: Agonist activity at human KOR expressed in CHO cell membranes at 10 uM incubated for 1 hr by liquid scintillation counting based [35S]GTP-gamma-S assay; settings: Cell membrane
Outline: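 Frozen KOR-CHO cell pellets are homogenized and spun at 20 000g. 15 µg of membrane protein is incubated with test compound or vehicle and 0.1 nM [35S]GTPγS in 50 mM Tris-HCl pH 7.4 with 100 mM NaCl, 5 mM MgCl2, 1 mM EDTA and 40 µM GDP, for 1 h at 30 °C. Filtration and scintillation counting follow, and the result is expressed as % of U50,488 stimulation.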

[3] = target: T1, Kappa-type opioid receptor; test: Antagonist activity at human KOR expressed in CHO cell membranes assessed as reduction in U50,488 induced response incubated for 1 hr by liquid scintillation counting based [35S]GTP-gamma-S assay relative to naloxone; settings: Cell membrane
Outline: (§1)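 The assay uses KOR-CHO membranes (15 µg protein) with 0.1 nM [35S]GTPγS and 40 µM GDP, for 1 h at 30 °C, in the presence of 100 nM U50,488 as agonist. Bound label is counted after filtration. Data are normalized to 100 nM U50,488 (100%) and fit to a three-parameter inhibition curve. Imax is given relative to naloxone.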

[4] = Toxicity in mouse HN9.10 cells expressing human KOR assessed as cell viability at 1 mM after 24 hrs by XTT assay; format: cell-based; settings: read-out: Activity
[5] = target: T1, Kappa-type opioid receptor; test: Antagonist activity at human KOR expressed in CHO cell membranes assessed as reduction in U50,488 induced response incubated for 1 hr by liquid scintillation counting based [35S]GTP-gamma-S assay; set-up: species or system Cell membrane
[6] = test system: Mus musculus; test: Inhibition of KOR selective agonist FE200665-induced antinociceptive activity in ICR mouse assessed as effect on tail withdrawal latency at 10 ug, it dosed 15 mins before FE200665 dosing and measured after 45 mins by tail flick test; format: functional, organism-based; settings: dose 10.0 µg, time 60.0 min
Outline: (§2)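 Adult male ICR mice given vehicle (MPH2O) or compound by lumbar puncture, 10 µg in 5 µL, n = 6/treatment, at t = −15 min. At t = 0 they received FE200665, 10 µg in 5 µL by lumbar puncture. Tail flick from 52 °C water retested up to 9 times over 24 h, 10.0 s cutoff. % antinociception = 100×(test−baseline)/(cutoff−baseline). Nonparametric two-way ANOVA with Bonferroni post hoc.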

[7] = test system: Mus musculus; test: Inhibition of KOR selective agonist FE200665-induced antinociceptive activity in ICR mouse assessed as effect on tail withdrawal latency at 10 ug, it dosed 15 mins before FE200665 dosing and measured at 15 mins by tail flick test; format: functional, organism-based; settings: dose 10.0 µg, time 30.0 min; outline: as §2
[8] = target: T1, Kappa-type opioid receptor; test: Antagonist activity at human KOR expressed in CHO cell membranes assessed as reduction in U50,488 induced response at 10 uM incubated for 1 hr by liquid scintillation counting based [35S]GTP-gamma-S assay relative to naloxone; settings: Cell membrane; outline: as §1
[9] = Half life in rat plasma by RP-HPLC analysis; format: ADME, cell-free
Outline: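 Stock at 50 mg/mL diluted 5-fold into heparinized rat plasma at 37 °C. Aliquots taken at 1, 2, 4, 6, 12 and 24 h were quenched with EtOH (ACN for one analogue) and centrifuged.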

[10] = species: Mus musculus; test: Antinociceptive activity in ICR mouse assessed as elevation in tail withdrawal latency at 1 ug, it measured after 30 mins by tail flick test; format: functional, organism-based; settings: dose 1.0 µg
[11] = species: Mus musculus; test: Antinociceptive activity in ICR mouse assessed as elevation in tail withdrawal latency at 10 ug, it measured after 30 mins by tail flick test; format: functional, organism-based; settings: dose 10.0 µg
[12] = test system: Mus musculus; test: Inhibition of KOR selective agonist FE200665-induced antinociceptive activity in ICR mouse assessed as effect on tail withdrawal latency at 10 ug, it dosed 15 mins before FE200665 dosing and measured up to 45 mins by tail flick test; format: functional, organism-based; settings: dose 10.0 µg, time min <=45; outline: as §2
[13] = target: Delta-type opioid receptor (Homo sapiens, UniProt P41143); test: Displacement of [3H]deltorphin-II from human DOR expressed in CHO cell membranes incubated for 2 hrs by liquid scintillation counting based radioligand competition assay
Outline: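 Crude membranes from transfected cells, 50 µg protein, in 50 mM Tris-HCl pH 7.4 with bacitracin 50 µg/mL, captopril 10 µM, PMSF 100 µM and BSA 5 mg/mL. Ten concentrations (10−4–10−13 M) were run against 500 pM [3H]deltorphin II for 2 h at rt with shaking. Nonspecific binding was taken with 10 µM naloxone. Filtered on PEI-soaked GF/B, washed in cold saline, scintillation counted.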

[14] = species: Cavia porcellus; test: Agonist activity at OPRK in isolated Hartley guinea pig ileum/longitudinal muscle with myenteric plexus assessed as inhibition of electrically stimulated muscle contraction at 1 uM relative to control; format: tissue-based
Outline: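 Male Hartley guinea pig LMMP strips under 1 g tension in oxygenated Krebs bicarbonate buffer, 37 °C, field-stimulated at 0.1 Hz, 0.4 ms, supramaximal voltage. Compound tested at 1 µM. Activity given as percent of agonist response relative to the mean signal over the 3 min before drug. Tissue integrity checked first with a PL-017 dose-response curve.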

[15] = test system: Mus musculus; test: Inhibition of KOR selective agonist FE200665-induced antinociceptive activity in ICR mouse assessed as effect on tail withdrawal latency at 10 ug, it dosed 15 mins before FE200665 dosing and measured up to 24 hrs by tail flick test; format: functional, organism-based; settings: dose 10.0 µg, time hrs <=24; outline: as §2
[16] = species: Mus musculus; test: Antinociceptive activity in ICR mouse assessed as elevation in tail withdrawal latency at 0.1 ug, it measured after 30 mins by tail flick test; format: functional, organism-based; settings: dose 0.1 µg
[17] = test system: Mus musculus; test: Inhibition of KOR selective agonist FE200665-induced antinociceptive activity in ICR mouse assessed as effect on tail withdrawal latency at 10 ug, it dosed 15 mins before FE200665 dosing and measured at 24 hrs by tail flick test; format: functional, organism-based; settings: dose 10.0 µg; outline: as §2

Chain of Mu-type opioid receptor (P35372 whole entry): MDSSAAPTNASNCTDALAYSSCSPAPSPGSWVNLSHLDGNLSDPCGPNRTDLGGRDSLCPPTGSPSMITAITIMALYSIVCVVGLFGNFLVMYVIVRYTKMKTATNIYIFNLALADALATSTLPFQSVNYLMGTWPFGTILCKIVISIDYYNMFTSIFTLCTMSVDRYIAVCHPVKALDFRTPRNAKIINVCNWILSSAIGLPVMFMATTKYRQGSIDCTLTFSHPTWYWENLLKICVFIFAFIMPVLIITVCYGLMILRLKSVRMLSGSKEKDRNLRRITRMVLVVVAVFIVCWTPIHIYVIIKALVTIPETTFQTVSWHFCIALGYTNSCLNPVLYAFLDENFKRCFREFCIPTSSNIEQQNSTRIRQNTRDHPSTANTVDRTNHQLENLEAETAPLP
T1 sequence (P41145 whole entry): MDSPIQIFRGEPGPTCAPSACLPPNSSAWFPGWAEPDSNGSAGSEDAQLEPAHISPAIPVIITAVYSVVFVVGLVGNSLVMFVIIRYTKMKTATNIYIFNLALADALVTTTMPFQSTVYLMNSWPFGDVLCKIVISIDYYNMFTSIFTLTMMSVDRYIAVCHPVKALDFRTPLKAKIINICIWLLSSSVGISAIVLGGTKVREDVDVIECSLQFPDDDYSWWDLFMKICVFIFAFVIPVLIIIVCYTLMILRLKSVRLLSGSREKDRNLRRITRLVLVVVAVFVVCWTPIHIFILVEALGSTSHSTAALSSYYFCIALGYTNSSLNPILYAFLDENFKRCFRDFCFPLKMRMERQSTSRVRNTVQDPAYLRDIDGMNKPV
Chain of Delta-type opioid receptor (P41143 whole entry): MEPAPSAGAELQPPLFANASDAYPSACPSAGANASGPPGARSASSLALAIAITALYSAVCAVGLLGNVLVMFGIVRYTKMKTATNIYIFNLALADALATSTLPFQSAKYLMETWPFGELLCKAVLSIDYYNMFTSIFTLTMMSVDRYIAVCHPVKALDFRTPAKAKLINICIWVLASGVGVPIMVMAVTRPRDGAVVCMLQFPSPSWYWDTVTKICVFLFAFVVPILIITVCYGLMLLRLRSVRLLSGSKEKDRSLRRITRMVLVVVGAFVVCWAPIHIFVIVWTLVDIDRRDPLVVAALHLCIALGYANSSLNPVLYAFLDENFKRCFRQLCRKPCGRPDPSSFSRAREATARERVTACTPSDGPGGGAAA

CC(=O)N[C@@H](Cc1ccc(O)cc1)C(=O)NCC(=O)N1CCC[C@H]1C(=O)N[C@@H](Cc1ccccc1)C(=O)N[C@@H](CC(C)C)C(=O)N[C@@H](CCCNC(=N)N)C(=O)N[C@H](C)C(=O)N[C@@H](CCCNC(=N)N)C(=O)N1CCC[C@H]1C(=O)N[C@@H](CCCCN)C(N)=O (Ac-YGPFLR[dA]RPK-NH2)
Ki ([1]; ng108-15): Not Active

H-YGGFLRIRPK-NH2
Activity ([2]; filed as agonist): Active
Imax [3]: inactive
viability at 24 h, 1000 µM [4]: 100%
IC50 [5]: Not Active

H-YGPFLRIRPK-NH2
Activity [6]: inactive
Activity [7]: Active
Imax [8]: 38%
half-life [9]: 1.4 h
viability at 24 h, 1000 µM [4]: 100%
Activity [10]: Active
Activity [11]: Active
Activity [12]: Active
Ki ([1]; read-out: Ki): > 10 µM

CC(=O)N[C@@H](Cc1ccc(O)cc1)C(=O)NCC(=O)NCC(=O)N[C@@H](Cc1ccccc1)C(=O)N[C@@H](CC(C)C)C(=O)N[C@@H](CCCNC(=N)N)C(=O)N[C@H](C)C(=O)N[C@@H](CCCNC(=N)N)C(=O)N1CCC[C@@H]1C(=O)N[C@@H](CCCCN)C(N)=O (Ac-YGGFLR[dA]R[dP]K-NH2)
half-life [9]: 350 h
Ki ([1]; ng108-15): Not Active

CC(=O)N[C@@H](Cc1ccc(O)cc1)C(=O)NCC(=O)N1CCC[C@H]1C(=O)N[C@@H](Cc1ccccc1)C(=O)N[C@@H](CC(C)C)C(=O)N[C@@H](CCCNC(=N)N)C(=O)N[C@H](C)C(=O)N[C@@H](CCCNC(=N)N)C(=O)N1CCC[C@@H]1C(=O)N[C@@H](CCCCN)C(N)=O (Ac-YGPFLR[dA]R[dP]K-NH2)
Ki ([1]; ng108-15): Not Active

H-YGGFLRIRPK-OH
Activity ([2]; filed as agonist): Active
Imax [3]: inactive
viability at 24 h, 1000 µM [4]: 100%
IC50 [5]: Not Active

CC(=O)N[C@@H](Cc1ccc(O)cc1)C(=O)NCC(=O)N1CCC[C@H]1C(=O)N[C@@H](Cc1ccccc1)C(=O)N[C@@H](CC(C)C)C(=O)N[C@@H](CCCN)C(=O)N[C@H](C)C(=O)N[C@@H](CCCNC(=N)N)C(=O)N1CCC[C@H]1C(=O)N[C@@H](CCCCN)C(N)=O (Ac-YGPFL[Orn][dA]RPK-NH2)
Ki [13]: > 10 µM
Ki ([1]; ng108-15): Not Active

CC[C@H](C)[C@H](NC(=O)[C@H](CCCNC(=N)N)NC(=O)[C@H](CC(C)C)NC(=O)[C@H](Cc1ccccc1)NC(=O)CNC(=O)CNC(=O)[C@@H](C)Cc1c(C)cc(O)cc1C)C(=O)N[C@@H](CCCNC(=N)N)C(=O)N1CCC[C@H]1C(=O)N[C@@H](CCCCN)C(N)=O (X1-GGFLRIRPK-NH2)
inhibition [14]: 0%
Activity [2]: inactive
viability at 24 h, 1000 µM [4]: 100%

Ac-YGGFLRIRPK-NH2
inhibition [14]: 0%
Activity [2]: inactive

CC[C@H](C)[C@H](NC(=O)[C@H](CCCNC(=N)N)NC(=O)[C@H](CC(C)C)NC(=O)[C@H](Cc1ccccc1)NC(=O)CNC(=O)CNC(=O)[C@@H](C)Cc1c(C)cc(O)cc1C)C(=O)N[C@@H](CCCNC(=N)N)C(N)=O (X1-GGFLRIR-NH2)
Activity [15]: Active
Activity [16]: inactive
Activity [17]: inactive
Activity [10]: inactive
Activity [11]: inactive

H-YGPFLRIR-NH2
Imax [8]: 29%
half-life [9]: 2.1 h
Ki ([1]; ng108-15): Not Active

CC[C@H](C)[C@H](NC(=O)[C@H](CCCN=C(N)N)NC(=O)[C@H](CCCN=C(N)N)NC(=O)[C@H](CC(C)C)NC(=O)[C@H](Cc1ccccc1)NC(=O)CNC(=O)CNC(=O)[C@@H](N)Cc1ccc(O)cc1)C(=O)N[C@@H](CCCN=C(N)N)C(=O)N1CCC[C@H]1C(=O)N[C@@H](CCCCN)C(N)=O
viability at 24 h, 1000 µM [4]: 100%

H-YGGFLRIRPKLK-OH
Activity ([2]; filed as agonist): Active
Imax [3]: inactive
IC50 [5]: Not Active

CC[C@H](C)[C@H](NC(=O)[C@H](CCCNC(=N)N)NC(=O)[C@H](CC(C)C)NC(=O)[C@H](Cc1ccccc1)NC(=O)CNC(=O)CNC(=O)[C@@H](C)Cc1c(C)cc(O)cc1C)C(=O)N[C@@H](CCCNC(=N)N)C(=O)N1CCC[C@H]1C(=O)N[C@@H](CCCCN)C(=O)O (X1-GGFLRIRPK-OH)
inhibition [14]: 8.7%
Activity [2]: inactive

Ac-YGPFLRIRPK-NH2
Ki [13]: > 10 µM
Ki ([1]; ng108-15): Not Active

Source: ChEMBL document CHEMBL4715797, “Structure-Activity Relationships of [des-Arg]Dynorphin A Analogues at the κ Opioid Receptor” (J Med Chem, 2016)
